Source: ChEMBL document CHEMBL2086239, “Synthesis and biological evaluation of combretastatin-amidobenzothiazole conjugates as potential anticancer agents” (Eur J Med Chem, 2012)
Activity calls are given as the source filed them. The calls are words filed in the database; no cut-off is given here.

How the values were obtained:
Assay type in all cases: functional
SF-539 = experiment: Growth inhibition of human SF539 cells after 48 hrs by SRB assay; conditions: SF-539, 48 h
How it was run: (§1)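 NCI 60-cell-line panel, five-dose testing after preliminary screen; sulforhodamine B protein assay in DMEM with 10% FBS, 37 °C, 5% CO2, 100% humidity. Cells seeded and incubated 24 h before compound addition, then exposed 48 h. Absorbance read at 560 nm; growth percentage relative to control wells; GI50 taken as concentration giving 50% growth inhibition.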

NCI-H226 = experiment: Growth inhibition of human NCI-H226 cells after 48 hrs by SRB assay; conditions: NCI-H226, 48 h
How it was run: (§2)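 NCI 60-cell-line screen: after preliminary screening, tested at five dose concentrations on 59 human tumour lines covering leukemia, lung, colon, CNS, melanoma, ovarian, renal, prostate and breast.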

NCI-H322M = experiment: Growth inhibition of human NCI-H322M cells after 48 hrs by SRB assay; how it was run: as §2
SF-295 = experiment: Growth inhibition of human SF295 cells after 48 hrs by SRB assay; conditions: SF-295, 48 h; how it was run: as §1
MCF7 [1] = experiment: Cell cycle arrest in human MCF7 cells assessed as accumulation at G1 phase at 4 uM after 24 hrs by FACS analysis (reference value: 58.33%)
MCF7 [2] = experiment: Cytotoxicity against human MCF7 cells after 48 hrs assessed as inhibition of cell growth at 10 uM after 48 hrs by SRB assay relative to control; conditions: MCF7, 48 h, read-out: GI
How it was run: (§3)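 SRB protein assay in DMEM with 10% FBS at 37 °C, 5% CO2, 100% relative humidity. Cells seeded in 96-well plates, incubated 24 h, then exposed to drug at 10 µM for 48 h and processed per standard protocol. Absorbance read at 560 nm; growth percentage calculated for test wells relative to control wells.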

NCI/ADR-RES = experiment: Growth inhibition of human NCI/ADR-RES cells after 48 hrs by SRB assay; how it was run: as §2
SK-MEL-2 = experiment: Growth inhibition of human SK-MEL-2 cells after 48 hrs by SRB assay; conditions: SK-MEL-2, 48 h; how it was run: as §1
UACC-62 = experiment: Growth inhibition of human UACC62 cells after 48 hrs by SRB assay; conditions: UACC-62, 48 h; how it was run: as §1
RXF 393 = experiment: Growth inhibition of human RXF393 cells after 48 hrs by SRB assay; conditions: RXF 393, 48 h; how it was run: as §2
IMR-32 = experiment: Cytotoxicity against human IMR32 cells after 48 hrs assessed as inhibition of cell growth at 10 uM after 48 hrs by SRB assay relative to control; conditions: IMR-32, 48 h, read-out: GI; how it was run: as §3
COLO 205 [3] = experiment: Cytotoxicity against human COLO205 cells after 48 hrs assessed as inhibition of cell growth at 10 uM after 48 hrs by SRB assay relative to control; conditions: COLO 205, 48 h, read-out: GI; how it was run: as §3
UACC-257 = experiment: Growth inhibition of human UACC257 cells after 48 hrs by SRB assay; how it was run: as §1
TK-10 = experiment: Growth inhibition of human TK10 cells after 48 hrs by SRB assay; conditions: TK-10, 48 h; how it was run: as §1
SNB-75 = experiment: Growth inhibition of human SNB75 cells after 48 hrs by SRB assay; conditions: SNB-75, 48 h; how it was run: as §1
M14 = experiment: Growth inhibition of human M14 cells after 48 hrs by SRB assay; conditions: M14, 48 h; how it was run: as §2
HOP-62 = experiment: Growth inhibition of human HOP62 cells after 48 hrs by SRB assay; conditions: HOP-62, 48 h; how it was run: as §2
MDA-MB-435 = experiment: Growth inhibition of human MDA-MB-435 cells after 48 hrs by SRB assay; conditions: MDA-MB-435, 48 h; how it was run: as §2
OVCAR-8 = experiment: Growth inhibition of human OVCAR8 cells after 48 hrs by SRB assay; conditions: OVCAR-8, 48 h; how it was run: as §2
HOP-92 = experiment: Growth inhibition of human HOP92 cells after 48 hrs by SRB assay; conditions: HOP-92, 48 h; how it was run: as §2
SW-620 = experiment: Growth inhibition of human SW620 cells after 48 hrs by SRB assay; conditions: SW-620, 48 h; how it was run: as §1
COLO 205 [4] = experiment: Growth inhibition of human COLO205 cells after 48 hrs by SRB assay; conditions: COLO 205, 48 h; how it was run: as §2
786-0 = experiment: Growth inhibition of human 786-0 cells after 48 hrs by SRB assay; how it was run: as §2
SR = experiment: Growth inhibition of human SR cells after 48 hrs by SRB assay; how it was run: as §1
A549 = experiment: Growth inhibition of human A549 cells after 48 hrs by SRB assay; conditions: A549, 48 h; how it was run: as §2
SN12C = experiment: Growth inhibition of human SN12C cells after 48 hrs by SRB assay; how it was run: as §1
HEp-2 = experiment: Cytotoxicity against human Hep2 cells after 48 hrs assessed as inhibition of cell growth at 10 uM after 48 hrs by SRB assay relative to control; conditions: for inhibition of growth at 10 µM: HEp-2, 48 h, read-out: GI; how it was run: as §3
Malme-3M = experiment: Growth inhibition of human MALME-3M cells after 48 hrs by SRB assay; how it was run: as §2
HT-29 = experiment: Growth inhibition of human HT-29 cells after 48 hrs by SRB assay; how it was run: as §2
OVCAR-5 = experiment: Growth inhibition of human OVCAR5 cells after 48 hrs by SRB assay; conditions: OVCAR-5, 48 h; how it was run: as §2
MCF7 [5] = experiment: Cell cycle arrest in human MCF7 cells assessed as accumulation at S phase at 4 uM after 24 hrs by FACS analysis (reference value: 6.79%)
SNB-19 = experiment: Growth inhibition of human SNB19 cells after 48 hrs by SRB assay; conditions: SNB-19, 48 h; how it was run: as §1
SK-MEL-28 = experiment: Growth inhibition of human SK-MEL-28 cells after 48 hrs by SRB assay; conditions: SK-MEL-28, 48 h; how it was run: as §1
T47D = experiment: Growth inhibition of human T47D cells after 48 hrs by SRB assay; how it was run: as §1
NCI-H522 = experiment: Growth inhibition of human NCI-H522 cells after 48 hrs by SRB assay; conditions: NCI-H522, 48 h; how it was run: as §2
MOLT-4 = experiment: Growth inhibition of human MOLT4 cells after 48 hrs by SRB assay; conditions: MOLT-4, 48 h; how it was run: as §2
Hs-578T = experiment: Growth inhibition of human Hs578T cells after 48 hrs by SRB assay; how it was run: as §2
PC-3 = experiment: Cytotoxicity against human PC3 cells after 48 hrs assessed as inhibition of cell growth at 10 uM after 48 hrs by SRB assay relative to control; conditions: PC-3, 48 h, read-out: GI; how it was run: as §3
SF-268 = experiment: Growth inhibition of human SF268 cells after 48 hrs by SRB assay; conditions: SF-268, 48 h; how it was run: as §2
THP-1 = experiment: Cytotoxicity against human THP1 cells after 48 hrs assessed as inhibition of cell growth at 10 uM after 48 hrs by SRB assay relative to control; conditions: for inhibition of growth at 10 µM: THP-1, 48 h, read-out: GI; how it was run: as §3
OVCAR-3 = experiment: Growth inhibition of human OVCAR3 cells after 48 hrs by SRB assay; conditions: OVCAR-3, 48 h; how it was run: as §2

Compound: COc1ccc(/C=C\c2cc(OC)c(OC)c(OC)c2)cc1OCC(=O)Nc1nc2ccc(C(F)(F)F)cc2s1
- GI50 (SF-539): 2.66 µM
- GI50 (NCI-H226): 3.17 µM
- GI50 (NCI-H322M): 5.38 µM
- GI50 (SF-295): 3.36 µM
- Activity (MCF7 [1]): 55.82%
- inhibition of growth at 10 µM (MCF7 [2]): 62%
- GI50 (NCI/ADR-RES): 2.12 µM
- GI50 (SK-MEL-2): 3.98 µM
- GI50 (UACC-62): 3.9 µM
- GI50 (RXF 393): 2.27 µM
- inhibition of growth at 10 µM (IMR-32): 23%
- inhibition of growth at 10 µM (COLO 205 [3]): 25%
- GI50 (UACC-257; UACC-257, 48 h): 40 µM
- GI50 (TK-10): 7.03 µM
- GI50 (SNB-75): 1.58 µM
- GI50 (M14): 3.58 µM
- GI50 (HOP-62): 5.22 µM
- GI50 (MDA-MB-435): 1.84 µM
- GI50 (OVCAR-8): 3.86 µM
- GI50 (HOP-92): 2.88 µM
- GI50 (SW-620): 4.65 µM
- GI50 (COLO 205 [4]): 17.1 µM
- GI50 (786-0; 786-0, 48 h): 6.96 µM
- GI50 (SR): 3.35 µM
- GI50 (A549): 4.46 µM
- GI50 (SN12C): 4.43 µM
- inhibition of growth at 10 µM (HEp-2): 76%
- GI50 (Malme-3M): inactive
- GI50 (HT-29; HT-29, 48 h): 14.9 µM
- GI50 (OVCAR-5): 5.98 µM
- Activity (MCF7 [5]): 7.15%
- GI50 (SNB-19): 5.03 µM
- GI50 (SK-MEL-28): 3 µM
- GI50 (T47D): 4.79 µM
- GI50 (NCI-H522): 2.89 µM
- GI50 (MOLT-4): 3.75 µM
- GI50 (Hs-578T): 4.18 µM
- inhibition of growth at 10 µM (PC-3): 42%
- GI50 (SF-268): 3.85 µM
- inhibition of growth at 10 µM (THP-1): 29%
- GI50 (OVCAR-3): 2.11 µM

Compound: COc1ccc(/C=C\c2cc(OC)c(OC)c(OC)c2)cc1OCC(=O)Nc1nc2ccccc2s1
- GI50 (SF-539): 0.045 µM
- GI50 (NCI-H226): 0.27 µM
- GI50 (SF-295): 0.22 µM
- Activity (MCF7 [1]): 25.94%
- inhibition of growth at 10 µM (MCF7 [2]): 72%
- GI50 (NCI/ADR-RES): 0.033 µM
- GI50 (SK-MEL-2): 0.18 µM
- GI50 (UACC-62): 0.063 µM
- GI50 (RXF 393): 0.05 µM
- inhibition of growth at 10 µM (IMR-32): 91%
- inhibition of growth at 10 µM (COLO 205 [3]): 60%
- GI50 (UACC-257; UACC-257, 48 h): 11 µM
- GI50 (SNB-75): 0.046 µM
- GI50 (M14): 0.072 µM
- GI50 (MDA-MB-435): 0.019 µM
- GI50 (OVCAR-8): 0.25 µM
- GI50 (HOP-92): 0.039 µM
- GI50 (COLO 205 [4]): 2.83 µM
- GI50 (786-0; 786-0, 48 h): 0.1 µM
- GI50 (SR): 0.037 µM
- GI50 (A549): 0.34 µM
- GI50 (SN12C): 0.37 µM
- growth inhibition (GI) (HEp-2): inactive
- GI50 (Malme-3M): 1.99 µM
- GI50 (HT-29; HT-29, 48 h): 3.16 µM
- Activity (MCF7 [5]): 27.48%
- GI50 (T47D): 1 µM
- GI50 (NCI-H522): 0.079 µM
- GI50 (MOLT-4): 0.34 µM
- inhibition of growth at 10 µM (PC-3): 44%
- GI50 (SF-268): 0.18 µM
- growth inhibition (GI) (THP-1): inactive
- GI50 (OVCAR-3): 0.043 µM

Compound: COc1ccc(/C=C\c2cc(OC)c(OC)c(OC)c2)cc1OCC(=O)Nc1nc2ccc(OC(F)(F)F)cc2s1
- GI50 (SF-539): 2.28 µM
- GI50 (NCI-H226): 4.3 µM
- GI50 (NCI-H322M): inactive
- GI50 (SF-295): 3.7 µM
- Activity (MCF7 [1]): 59.04%
- inhibition of growth at 10 µM (MCF7 [2]): 59%
- GI50 (NCI/ADR-RES): 2.7 µM
- GI50 (SK-MEL-2): 3.29 µM
- GI50 (UACC-62): 5.11 µM
- GI50 (RXF 393): 2.65 µM
- inhibition of growth at 10 µM (IMR-32): 44%
- inhibition of growth at 10 µM (COLO 205 [3]): 41%
- GI50 (UACC-257): inactive
- GI50 (TK-10): 18.6 µM
- GI50 (SNB-75): 1.56 µM
- GI50 (M14): 4.36 µM
- GI50 (HOP-62): 7.09 µM
- GI50 (MDA-MB-435): 1.93 µM
- GI50 (OVCAR-8): 5 µM
- GI50 (HOP-92): 2.74 µM
- GI50 (SW-620): 5.65 µM
- GI50 (COLO 205 [4]): 43.3 µM
- GI50 (786-0): inactive
- GI50 (SR): 3.55 µM
- GI50 (A549): 6 µM
- GI50 (SN12C): 6.42 µM
- inhibition of growth at 10 µM (HEp-2): 78%
- GI50 (HT-29): inactive
- GI50 (OVCAR-5): 3.12 µM
- Activity (MCF7 [5]): 7.51%
- GI50 (SNB-19): 7.08 µM
- GI50 (SK-MEL-28): 4.57 µM
- GI50 (T47D): 3.95 µM
- GI50 (NCI-H522): 3.16 µM
- GI50 (MOLT-4): 4.21 µM
- GI50 (Hs-578T): 4.33 µM
- inhibition of growth at 10 µM (PC-3): 34%
- GI50 (SF-268): 6.01 µM
- inhibition of growth at 10 µM (THP-1): 66%
- GI50 (OVCAR-3): 3.37 µM
